# Reference: ChEMBL document CHEMBL3102784, “Salicylanilide diethyl phosphates: synthesis, antimicrobial activity and cytotoxicity” (Bioorg Med Chem, 2014)
# pIC50: −log10 of the molar value. Calls of active or inactive are those of the source. The rule behind the calls is not given here.
# How the values were obtained:
# [1] = test system: Trichophyton mentagrophytes; assay: Antifungal activity against Trichophyton mentagrophytes 445 after 120 hrs by broth microdilution method; format: functional; conditions: Trichophyton mentagrophytes, 445, 120 h
# How it was run: (§1)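 Filamentous dermatophyte tested by broth microdilution in RPMI 1640 with glutamine, fluconazole as reference. Value expressed as IC50 relative to growth control. Read at 72 and 120 h.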
# [2] = test system: Mycobacterium tuberculosis; assay: Antimycobacterial activity against Mycobacterium tuberculosis H37Rv My 331/88 after 21 days; format: functional; conditions: H37Rv My 331/88, 504 h
# How it was run: (§2)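 Micromethod MIC in Šula's semisynthetic medium at 37 °C. Compounds added in DMSO at 1000 down to 0.032 µmol/L. Isoniazid standard in sterile water at 0.5–250 µmol/L. Inocula: H37Rv 10^3, M. avium 10^5, M. kansasii 10^4. Read at 14 and 21 d, plus 7 d for M. kansasii.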
# Lichtheimia corymbifera [3] = assay: Antifungal activity against Absidia corymbifera 272 after 24 hrs by broth microdilution method; format: functional; conditions: Lichtheimia corymbifera, 272, 24 h
# How it was run: (§3)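 Broth microdilution in RPMI 1640 with glutamine, fluconazole as reference. For yeasts, MIC is ≥80% growth reduction (IC80) versus control. For filamentous fungi, the value is expressed as IC50. Readings at 24 and 48 h.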
# [4] = test system: Mycobacterium tuberculosis; assay: Antimycobacterial activity against Mycobacterium tuberculosis H37Rv My 331/88 after 14 days; format: functional; conditions: H37Rv My 331/88, 336 h; how it was run: as §2
# Mycobacterium kansasii [5] = assay: Antimycobacterial activity against Mycobacterium kansasii My 235/80 after 7 days; format: functional; conditions: My 235/80, 168 h; how it was run: as §2
# Mycobacterium kansasii [6] = assay: Antimycobacterial activity against Mycobacterium kansasii My 235/80 after 14 days; format: functional; conditions: My 235/80, 336 h; how it was run: as §2
# Mycobacterium kansasii [7] = assay: Antimycobacterial activity against Mycobacterium kansasii 6509/96 after 14 days; format: functional; conditions: 6509/96, 336 h; how it was run: as §2
# Staphylococcus aureus [8] = assay: Antibacterial activity against methicillin-resistant Staphylococcus aureus H 5996/08 after 24 hrs by broth microdilution method; format: functional; conditions: H 5996/08, 24 h
# How it was run: (§4)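 Broth microdilution in Mueller–Hinton broth, compounds dissolved in DMSO, tested over a dilution series from 500 downward. MIC taken as ≥95% growth reduction (IC95) versus drug-free control. Benzylpenicillin comparator. Readings at 24 and 48 h.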
# Trichosporon asahii [9] = assay: Antifungal activity against Trichosporon asahii 1188 after 24 hrs by broth microdilution method; format: functional; conditions: Trichosporon asahii, 1188, 24 h; how it was run: as §3
# Candida tropicalis = assay: Antifungal activity against Candida tropicalis 156 at 500 micromol/L after 24 to 48 hrs by broth microdilution method; format: functional, organism-based; how it was run: as §3
# Candida albicans [10] = assay: Antifungal activity against Candida albicans ATCC 44859 after 24 hrs by broth microdilution method; format: functional; conditions: ATCC 44859, 24 h; how it was run: as §3
# HepG2 = assay: Cytotoxicity against human HepG2 cells after 24 hrs by CellTiter assay; format: cell-based; conditions: HepG2, 24 h
# How it was run: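 HepG2 cells (passage 27–33) in MEM with 10% FBS, L-glutamine and NEAA, seeded at 1×10^4 per well. Treated next day with compounds at 0.1–100 µM (or 0.1–25 µmol/L), triplicates, <1% DMSO, for 24 h at 37 °C, 5% CO2. MTS reagent added for 2 h, absorbance read at 490 nm. IC50 taken against untreated (100%) and 10% DMSO (0%) controls.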
# Mycobacterium avium [11] = assay: Antimycobacterial activity against isoniazid, rifampicin, ethambutol and ofloxacin-resistant Mycobacterium avium My 330/88 after 14 days; format: functional; conditions: My 330/88, 336 h; how it was run: as §2
# Mycobacterium kansasii [12] = assay: Antimycobacterial activity against Mycobacterium kansasii My 235/80 after 21 days; format: functional; conditions: My 235/80, 504 h; how it was run: as §2
# Klebsiella pneumoniae [13] = assay: Antibacterial activity against Klebsiella pneumoniae D 11750/08 at 500 micromol/L after 24 to 48 hrs by broth microdilution method; format: functional, organism-based; how it was run: as §4
# Klebsiella pneumoniae [14] = assay: Antibacterial activity against ESBL-positive Klebsiella pneumoniae J 14368/08 at 500 micromol/L after 24 to 48 hrs by broth microdilution method; format: functional, organism-based; how it was run: as §4
# [15] = test system: Trichophyton mentagrophytes; assay: Antifungal activity against Trichophyton mentagrophytes 445 after 72 hrs by broth microdilution method; format: functional; conditions: Trichophyton mentagrophytes, 445, 72 h; how it was run: as §1
# Aspergillus fumigatus [16] = assay: Antifungal activity against Aspergillus fumigatus 231 after 24 hrs by broth microdilution method; format: functional; conditions: Aspergillus fumigatus, 231, 24 h; how it was run: as §3
# Staphylococcus aureus [17] = assay: Antibacterial activity against methicillin-resistant Staphylococcus aureus H 5996/08 after 48 hrs by broth microdilution method; format: functional; conditions: H 5996/08, 48 h; how it was run: as §4
# Pichia kudriavzevii [18] = assay: Antifungal activity against Candida krusei E28 after 24 hrs by broth microdilution method; format: functional; conditions: E28, 24 h; how it was run: as §3
# Lichtheimia corymbifera [19] = assay: Antifungal activity against Absidia corymbifera 272 after 48 hrs by broth microdilution method; format: functional; conditions: Lichtheimia corymbifera, 272, 48 h; how it was run: as §3
# Escherichia coli = assay: Antibacterial activity against Escherichia coli CCM 4517 at 500 micromol/L after 24 to 48 hrs by broth microdilution method; format: functional, organism-based; how it was run: as §4
# Nakaseomyces glabratus = assay: Antifungal activity against Candida glabrata 20/I at 500 micromol/L after 24 to 48 hrs by broth microdilution method; format: functional, organism-based; how it was run: as §3
# Mycobacterium avium [20] = assay: Antimycobacterial activity against isoniazid, rifampicin, ethambutol and ofloxacin-resistant Mycobacterium avium My 330/88 after 21 days; format: functional; conditions: My 330/88, 504 h; how it was run: as §2
# Mycobacterium kansasii [21] = assay: Antimycobacterial activity against Mycobacterium kansasii 6509/96 after 7 days; format: functional; conditions: 6509/96, 168 h; how it was run: as §2
# Pichia kudriavzevii [22] = assay: Antifungal activity against Candida krusei E28 after 48 hrs by broth microdilution method; format: functional; conditions: E28, 48 h; how it was run: as §3
# [23] = test system: Staphylococcus epidermidis; assay: Antibacterial activity against Staphylococcus epidermidis H 6966/08 after 48 hrs by broth microdilution method; format: functional; conditions: H 6966/08, 48 h; how it was run: as §4
# Aspergillus fumigatus [24] = assay: Antifungal activity against Aspergillus fumigatus 231 after 48 hrs by broth microdilution method; format: functional; conditions: Aspergillus fumigatus, 231, 48 h; how it was run: as §3
# Trichosporon asahii [25] = assay: Antifungal activity against Trichosporon asahii 1188 after 48 hrs by broth microdilution method; format: functional; conditions: Trichosporon asahii, 1188, 48 h; how it was run: as §3
# Staphylococcus aureus [26] = assay: Antibacterial activity against Staphylococcus aureus CCM 4516/08 after 48 hrs by broth microdilution method; format: functional; conditions: CCM 4516/08, 48 h; how it was run: as §4
# Pseudomonas aeruginosa = assay: Antibacterial activity against Pseudomonas aeruginosa CCM 1961 at 500 micromol/L after 24 to 48 hrs by broth microdilution method; format: functional, organism-based; how it was run: as §4
# [27] = test system: Staphylococcus epidermidis; assay: Antibacterial activity against Staphylococcus epidermidis H 6966/08 after 24 hrs by broth microdilution method; format: functional; conditions: H 6966/08, 24 h; how it was run: as §4
# Staphylococcus aureus [28] = assay: Antibacterial activity against Staphylococcus aureus CCM 4516/08 after 24 hrs by broth microdilution method; format: functional; conditions: CCM 4516/08, 24 h; how it was run: as §4
# Enterococcus sp. = assay: Antibacterial activity against Enterococcus sp. J 14365/08 at 500 micromol/L after 24 to 48 hrs by broth microdilution method; format: functional, organism-based; how it was run: as §4
# Mycobacterium kansasii [29] = assay: Antimycobacterial activity against Mycobacterium kansasii 6509/96 after 21 days; format: functional; conditions: 6509/96, 504 h; how it was run: as §2
# Candida albicans [30] = assay: Antifungal activity against Candida albicans ATCC 44859 after 48 hrs by broth microdilution method; format: functional; conditions: ATCC 44859, 48 h; how it was run: as §3
SMILES,MIC50 [1] [µM],MIC [2] [µM],MIC50 (Lichtheimia corymbifera [3]) [µM],MIC [4] [µM],MIC (Mycobacterium kansasii [5]) [µM],MIC (Mycobacterium kansasii [6]) [µM],MIC (Mycobacterium kansasii [7]) [µM],MIC95 (Staphylococcus aureus [8]) [µM],MIC80 (Trichosporon asahii [9]) [µM],Activity (Candida tropicalis),MIC80 (Candida albicans [10]) [µM],pIC50 (HepG2),MIC (Mycobacterium avium [11]) [µM],MIC (Mycobacterium kansasii [12]) [µM],Activity (Klebsiella pneumoniae [13]),Activity (Klebsiella pneumoniae [14]),MIC50 [15] [µM],MIC50 (Aspergillus fumigatus [16]) [µM],MIC95 (Staphylococcus aureus [17]) [µM],MIC80 (Pichia kudriavzevii [18]) [µM],also measured
CCOP(=O)(OCC)Oc1ccc(Br)cc1C(=O)Nc1cccc(Cl)c1,15.6,4,> 500,4,4,8,8,125,15.6,inactive,> 500,5.19,16,8,inactive,inactive,7.81,> 500,250,31.2,MIC50 (Lichtheimia corymbifera [19]): > 500 µM; Activity (Escherichia coli): inactive; Activity (Nakaseomyces glabratus): inactive; MIC (Mycobacterium avium [20]): 16 µM; MIC (Mycobacterium kansasii [21]): 4 µM; MIC80 (Pichia kudriavzevii [22]): 125 µM; MIC95 [23]: 250 µM; MIC50 (Aspergillus fumigatus [24]): > 500 µM; MIC80 (Trichosporon asahii [25]): 62.5 µM; MIC95 (Staphylococcus aureus [26]): 250 µM; Activity (Pseudomonas aeruginosa): inactive; MIC95 [27]: 125 µM; MIC95 (Staphylococcus aureus [28]): 125 µM; Activity (Enterococcus sp.): inactive; MIC (Mycobacterium kansasii [29]): 8 µM; MIC80 (Candida albicans [30]): > 500 µM
CCOP(=O)(OCC)Oc1ccc(Br)cc1C(=O)Nc1ccc(Br)cc1,3.9,2,125,2,2,4,4,3.9,62.5,inactive,> 500,5.25,8,4,inactive,inactive,3.9,500,3.9,125,MIC50 (Lichtheimia corymbifera [19]): 125 µM; Activity (Escherichia coli): inactive; Activity (Nakaseomyces glabratus): inactive; MIC (Mycobacterium avium [20]): 8 µM; MIC (Mycobacterium kansasii [21]): 4 µM; MIC80 (Pichia kudriavzevii [22]): 125 µM; MIC95 [23]: 1.95 µM; MIC50 (Aspergillus fumigatus [24]): 500 µM; MIC80 (Trichosporon asahii [25]): 62.5 µM; MIC95 (Staphylococcus aureus [26]): 7.81 µM; Activity (Pseudomonas aeruginosa): inactive; MIC95 [27]: 1.95 µM; MIC95 (Staphylococcus aureus [28]): 7.81 µM; Activity (Enterococcus sp.): inactive; MIC (Mycobacterium kansasii [29]): 4 µM; MIC80 (Candida albicans [30]): > 500 µM
